According to ChEMBL document CHEMBL3046615, “Isolation of nematicidal compounds from Tagetes patula L. yellow flowers: structure-activity relationship studies against cyst nematode Heterodera zeae infective stage larvae” (2011):
Activity calls are given as the source filed them. The rule behind the calls is not given here.

Assays:
[1] = system: Heterodera zeae; test: Nematicidal activity against Heterodera zeae infective stage larvae assessed as nematode mortality at 1% under light conditions measured 72 hr post dose by stereoscopic microscopy; type: functional
How it was run: (§1)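 Freshly hatched H. zeae second-stage juveniles, 100 per Petri plate, three replicates. Samples in MeOH, DMSO or water were tested in glass cavity blocks; petroleum ether samples were dried onto the block and larvae transferred on agar pieces. Percentages are dilutions of 30 mg/mL stocks (extracts/fractions) or 1 mg/mL stocks (pure compounds). Incubated at 28 ± 2 °C in light or dark box; mortality averaged over three replicates.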

[2] = system: Heterodera zeae; test: Nematicidal activity against Heterodera zeae infective stage larvae assessed as nematode mortality at 0.25% under dark conditions measured 24 hr post dose by stereoscopic microscopy; type: functional; how it was run: as §1
[3] = system: Heterodera zeae; test: Nematicidal activity against Heterodera zeae infective stage larvae assessed as nematode mortality at 1% under dark conditions measured 5 to 60 min post dose by stereoscopic microscopy; type: functional, organism-based
How it was run: (§2)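 H. zeae freshly hatched second-stage juveniles, 100 per plate, three replicates, at 28 ± 2 °C under light or in a dark box. Dilutions are % of a stock: 30 mg/mL for extracts/fractions, 1 mg/mL for pure compounds. Methanol-, DMSO- or water-soluble samples were tested in glass cavity blocks. Petroleum ether-soluble samples were air-dried in the block and covered with agar pieces bearing cultured larvae. Mortality was followed over 5–60 min; each value is the mean of three experiments.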

[4] = system: Heterodera zeae; test: Nematicidal activity against Heterodera zeae infective stage larvae assessed as nematode mortality at 1% under light conditions measured 24 hr post dose by stereoscopic microscopy; type: functional; how it was run: as §1
[5] = system: Heterodera zeae; test: Nematicidal activity against Heterodera zeae infective stage larvae assessed as nematode mortality at 0.125% under light conditions measured 5 to 60 min post dose by stereoscopic microscopy; type: functional, organism-based; how it was run: as §2
[6] = system: Heterodera zeae; test: Nematicidal activity against Heterodera zeae infective stage larvae assessed as nematode mortality at 0.125% under light conditions measured 24 hr post dose by stereoscopic microscopy; type: functional; how it was run: as §1
[7] = system: Heterodera zeae; test: Nematicidal activity against Heterodera zeae infective stage larvae assessed as nematode mortality at 0.125% under dark conditions measured 72 hr post dose by stereoscopic microscopy; type: functional; how it was run: as §1
[8] = system: Heterodera zeae; test: Nematicidal activity against Heterodera zeae infective stage larvae assessed as nematode mortality at 0.5% under dark conditions measured 5 to 60 min post dose by stereoscopic microscopy; type: functional, organism-based; how it was run: as §2
[9] = system: Heterodera zeae; test: Nematicidal activity against Heterodera zeae infective stage larvae assessed as nematode mortality at 0.25% under light conditions measured 48 hr post dose by stereoscopic microscopy; type: functional; how it was run: as §1
[10] = system: Heterodera zeae; test: Nematicidal activity against Heterodera zeae infective stage larvae assessed as nematode mortality at 0.125% under dark conditions measured 48 hr post dose by stereoscopic microscopy; type: functional; how it was run: as §1
[11] = system: Heterodera zeae; test: Nematicidal activity against Heterodera zeae infective stage larvae assessed as nematode mortality at 1% under dark conditions measured 72 hr post dose by stereoscopic microscopy; type: functional; how it was run: as §1
[12] = system: Heterodera zeae; test: Nematicidal activity against Heterodera zeae infective stage larvae assessed as nematode mortality at 0.5% under dark conditions measured 72 hr post dose by stereoscopic microscopy; type: functional; how it was run: as §1
[13] = system: Heterodera zeae; test: Nematicidal activity against Heterodera zeae infective stage larvae assessed as nematode mortality at 0.5% under light conditions measured 48 hr post dose by stereoscopic microscopy; type: functional; how it was run: as §1
[14] = system: Heterodera zeae; test: Nematicidal activity against Heterodera zeae infective stage larvae assessed as nematode mortality at 0.125% under light conditions measured 48 hr post dose by stereoscopic microscopy; type: functional; how it was run: as §1
[15] = system: Heterodera zeae; test: Nematicidal activity against Heterodera zeae infective stage larvae assessed as nematode mortality at 0.5% under light conditions measured 72 hr post dose by stereoscopic microscopy; type: functional; how it was run: as §1
[16] = system: Heterodera zeae; test: Nematicidal activity against Heterodera zeae infective stage larvae assessed as nematode mortality at 0.5% under dark conditions measured 24 hr post dose by stereoscopic microscopy; type: functional; how it was run: as §1
[17] = system: Heterodera zeae; test: Nematicidal activity against Heterodera zeae infective stage larvae assessed as nematode mortality at 5% under light conditions measured 5 to 60 min post dose by stereoscopic microscopy; type: functional, organism-based; how it was run: as §2
[18] = system: Heterodera zeae; test: Nematicidal activity against Heterodera zeae infective stage larvae assessed as nematode mortality at 2% under light conditions measured 5 to 60 min post dose by stereoscopic microscopy; type: functional, organism-based; how it was run: as §2
[19] = system: Heterodera zeae; test: Nematicidal activity against Heterodera zeae infective stage larvae assessed as nematode mortality at 0.5% under light conditions measured 5 to 60 min post dose by stereoscopic microscopy; type: functional, organism-based; how it was run: as §2
[20] = system: Heterodera zeae; test: Nematicidal activity against Heterodera zeae infective stage larvae assessed as nematode mortality at 0.25% under dark conditions measured 72 hr post dose by stereoscopic microscopy; type: functional; how it was run: as §1
[21] = system: Heterodera zeae; test: Nematicidal activity against Heterodera zeae infective stage larvae assessed as nematode mortality at 0.25% under light conditions measured 24 hr post dose by stereoscopic microscopy; type: functional; how it was run: as §1
[22] = system: Heterodera zeae; test: Nematicidal activity against Heterodera zeae infective stage larvae assessed as nematode mortality at 0.125% under dark conditions measured 24 hr post dose by stereoscopic microscopy; type: functional; how it was run: as §1
[23] = system: Heterodera zeae; test: Nematicidal activity against Heterodera zeae infective stage larvae assessed as nematode mortality at 0.5% under light conditions measured 24 hr post dose by stereoscopic microscopy; type: functional; how it was run: as §1
[24] = system: Heterodera zeae; test: Nematicidal activity against Heterodera zeae infective stage larvae assessed as nematode mortality at 0.25% under dark conditions measured 5 to 60 min post dose by stereoscopic microscopy; type: functional, organism-based; how it was run: as §2
[25] = system: Heterodera zeae; test: Nematicidal activity against Heterodera zeae infective stage larvae assessed as nematode mortality at 0.125% under dark conditions measured 5 to 60 min post dose by stereoscopic microscopy; type: functional, organism-based; how it was run: as §2
[26] = system: Heterodera zeae; test: Nematicidal activity against Heterodera zeae infective stage larvae assessed as nematode mortality at 5% under dark conditions measured 5 to 60 min post dose by stereoscopic microscopy; type: functional, organism-based; how it was run: as §2
[27] = system: Heterodera zeae; test: Nematicidal activity against Heterodera zeae infective stage larvae assessed as nematode mortality at 0.25% under light conditions measured 5 to 60 min post dose by stereoscopic microscopy; type: functional, organism-based; how it was run: as §2
[28] = system: Heterodera zeae; test: Nematicidal activity against Heterodera zeae infective stage larvae assessed as nematode mortality at 1% under dark conditions measured 24 hr post dose by stereoscopic microscopy; type: functional; how it was run: as §1
[29] = system: Heterodera zeae; test: Nematicidal activity against Heterodera zeae infective stage larvae assessed as nematode mortality at 1% under light conditions measured 48 hr post dose by stereoscopic microscopy; type: functional; how it was run: as §1
[30] = system: Heterodera zeae; test: Nematicidal activity against Heterodera zeae infective stage larvae assessed as nematode mortality at 0.25% under light conditions measured 72 hr post dose by stereoscopic microscopy; type: functional; how it was run: as §1
[31] = system: Heterodera zeae; test: Nematicidal activity against Heterodera zeae infective stage larvae assessed as nematode mortality at 2% under dark conditions measured 5 to 60 min post dose by stereoscopic microscopy; type: functional, organism-based; how it was run: as §2
[32] = system: Heterodera zeae; test: Nematicidal activity against Heterodera zeae infective stage larvae assessed as nematode mortality at 0.125% under light conditions measured 72 hr post dose by stereoscopic microscopy; type: functional; how it was run: as §1
[33] = system: Heterodera zeae; test: Nematicidal activity against Heterodera zeae infective stage larvae assessed as nematode mortality at 0.5% under dark conditions measured 48 hr post dose by stereoscopic microscopy; type: functional; how it was run: as §1
[34] = system: Heterodera zeae; test: Nematicidal activity against Heterodera zeae infective stage larvae assessed as nematode mortality at 1% under dark conditions measured 48 hr post dose by stereoscopic microscopy; type: functional; how it was run: as §1
[35] = system: Heterodera zeae; test: Nematicidal activity against Heterodera zeae infective stage larvae assessed as nematode mortality at 1% under light conditions measured 5 to 60 min post dose by stereoscopic microscopy; type: functional, organism-based; how it was run: as §2
[36] = system: Heterodera zeae; test: Nematicidal activity against Heterodera zeae infective stage larvae assessed as nematode mortality at 0.25% under dark conditions measured 48 hr post dose by stereoscopic microscopy; type: functional; how it was run: as §1

Structure (SMILES)	mortality [1] [%]	mortality [2] [%]	Activity [3]	mortality [4] [%]	Activity [5]	mortality [6] [%]	mortality [7] [%]	Activity [8]	mortality [9] [%]	mortality [10] [%]	mortality [11] [%]	mortality [12] [%]	mortality [13] [%]	mortality [14] [%]	mortality [15] [%]	mortality [16] [%]	Activity [17]	Activity [18]	Activity [19]	mortality [20] [%]	also measured
O=C(O)c1ccc(O)cc1 [PARABEN]	100	0	inactive	0	inactive	0	40	inactive	40	10	70	50	40	40	50	0	inactive	inactive	inactive	50	mortality [21]: 0%; mortality [22]: 0%; mortality [23]: 0%; Activity [24]: inactive; Activity [25]: inactive; Activity [26]: inactive; Activity [27]: inactive; mortality [28]: 0%; mortality [29]: 50%; mortality [30]: 50%; Activity [31]: inactive; mortality [32]: 50%; mortality [33]: 40%; mortality [34]: 40%; Activity [35]: inactive; mortality [36]: 40%
COc1c(O)cc2oc(-c3ccc(O)c(O)c3)c(O)c(=O)c2c1O [PATULETIN]	100	0	inactive	40	inactive	20	0	inactive	70	0	60	20	20	50	100	0	inactive	inactive	inactive	10	mortality [21]: 20%; mortality [22]: 0%; mortality [23]: 20%; Activity [24]: inactive; Activity [25]: inactive; Activity [26]: inactive; Activity [27]: inactive; mortality [28]: 20%; mortality [29]: 40%; mortality [30]: 100%; Activity [31]: inactive; mortality [32]: 100%; mortality [33]: 20%; mortality [34]: 60%; Activity [35]: inactive; mortality [36]: 10%
COc1c(O[C@@H]2O[C@H](CO)[C@@H](O)[C@H](O)[C@H]2O)cc2oc(-c3ccc(O)c(O)c3)c(O)c(=O)c2c1O [PATULITRIN]	50	0	inactive	0	inactive	0	10	inactive	20	0	50	40	0	0	50	0	inactive	inactive	inactive	20	mortality [21]: 0%; mortality [22]: 0%; mortality [23]: 0%; Activity [24]: inactive; Activity [25]: inactive; Activity [26]: inactive; Activity [27]: inactive; mortality [28]: 0%; mortality [29]: 20%; mortality [30]: 20%; Activity [31]: inactive; mortality [32]: 10%; mortality [33]: 20%; mortality [34]: 40%; Activity [35]: inactive; mortality [36]: 10%
O=c1c(O)c(-c2ccc(O)c(O)c2)oc2cc(O)cc(O)c12 [QUERCETIN]	70	40	inactive	50	inactive	40	40	inactive	50	40	70	70	50	50	80	40	inactive	inactive	inactive	50	mortality [21]: 40%; mortality [22]: 40%; mortality [23]: 50%; Activity [24]: inactive; Activity [25]: inactive; Activity [26]: inactive; Activity [27]: inactive; mortality [28]: 50%; mortality [29]: 50%; mortality [30]: 70%; Activity [31]: inactive; mortality [32]: 80%; mortality [33]: 50%; mortality [34]: 70%; Activity [35]: inactive; mortality [36]: 50%
COc1ccc(C(=O)O)cc1 [p-ANISIC ACID]	80	30	inactive	40	inactive	10	50	inactive	20	20	90	80	40	10	50	50	inactive	inactive	inactive	80	mortality [21]: 10%; mortality [22]: 10%; mortality [23]: 30%; Activity [24]: inactive; Activity [25]: inactive; Activity [26]: inactive; Activity [27]: inactive; mortality [28]: 50%; mortality [29]: 50%; mortality [30]: 50%; Activity [31]: inactive; mortality [32]: 40%; mortality [33]: 50%; mortality [34]: 60%; Activity [35]: inactive; mortality [36]: 40%
